Measured values taken from ChEMBL document CHEMBL4354843, “Structure-Based Design of a Potent and Selective Covalent Inhibitor for SRC Kinase That Targets a P-Loop Cysteine” (J Med Chem, 2020).
Active and inactive are the calls of the source. The rule behind the calls is not given here.

Assays:
[1] = target: Serine/threonine-protein kinase pim-3 (Homo sapiens) (UniProt Q86V86); assay: Binding affinity to wild-type human partial length PIM3 (G16 to A317 residues) expressed in bacterial expression system assessed as residual binding level at 1 uM by Kinomescan method relative to control
[2] = target: Serine/threonine-protein kinase Nek5 (Homo sapiens) (UniProt Q6P3R8); assay: Binding affinity to wild-type human partial length NEK5 (M1 to M279 residues) expressed in bacterial expression system assessed as residual binding level at 1 uM by Kinomescan method relative to control
[3] = target: Fibroblast growth factor receptor 3 (Homo sapiens) (UniProt P22607); assay: Binding affinity to wild-type human partial length FGFR3 (R442 to S771 residues) expressed in bacterial expression system assessed as residual binding level at 1 uM by Kinomescan method relative to control
[4] = target: Dual specificity tyrosine-phosphorylation-regulated kinase 1B (Homo sapiens) (UniProt Q9Y463); assay: Binding affinity to wild-type human full length DYRK1B (M1 to S629 residues) expressed in bacterial expression system assessed as residual binding level at 1 uM by Kinomescan method relative to control
Chain of Dual specificity tyrosine-phosphorylation-regulated kinase 1B (Homo sapiens) (Q9Y463 whole entry, looked up, the tested form may be a part): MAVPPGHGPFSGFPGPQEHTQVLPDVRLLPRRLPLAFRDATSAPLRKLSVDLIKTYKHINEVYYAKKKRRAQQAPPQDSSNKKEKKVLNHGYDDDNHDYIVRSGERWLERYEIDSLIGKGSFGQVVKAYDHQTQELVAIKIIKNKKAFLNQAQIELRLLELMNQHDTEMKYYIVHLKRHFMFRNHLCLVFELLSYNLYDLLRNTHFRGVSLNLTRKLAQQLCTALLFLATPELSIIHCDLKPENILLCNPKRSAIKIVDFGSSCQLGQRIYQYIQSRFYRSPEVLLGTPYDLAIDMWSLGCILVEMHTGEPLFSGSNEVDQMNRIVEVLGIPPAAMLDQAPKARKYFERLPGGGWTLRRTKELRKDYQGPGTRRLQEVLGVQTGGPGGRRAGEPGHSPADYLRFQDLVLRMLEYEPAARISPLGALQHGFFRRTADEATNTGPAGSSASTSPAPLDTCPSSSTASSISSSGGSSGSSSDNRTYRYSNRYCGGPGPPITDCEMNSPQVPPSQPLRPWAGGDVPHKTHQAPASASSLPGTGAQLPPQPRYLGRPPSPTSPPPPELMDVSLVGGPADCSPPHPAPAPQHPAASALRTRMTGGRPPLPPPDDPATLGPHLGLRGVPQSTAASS
Method in brief: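 Active-site-directed KinomeScan competition binding panel covering 468 kinases, compound tested at 1 μM. Each readout is the kinase signal remaining with compound, expressed as a percentage of the DMSO control. […]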

[5] = target: Tyrosine-protein kinase Fgr (Homo sapiens) (UniProt P09769); assay: Binding affinity to wild-type human partial length FGR (L233 to T529 residues) expressed in bacterial expression system assessed as residual binding level at 1 uM by Kinomescan method relative to control
Chain of Tyrosine-protein kinase Fgr (Homo sapiens) (P09769 2-529 limits assumed): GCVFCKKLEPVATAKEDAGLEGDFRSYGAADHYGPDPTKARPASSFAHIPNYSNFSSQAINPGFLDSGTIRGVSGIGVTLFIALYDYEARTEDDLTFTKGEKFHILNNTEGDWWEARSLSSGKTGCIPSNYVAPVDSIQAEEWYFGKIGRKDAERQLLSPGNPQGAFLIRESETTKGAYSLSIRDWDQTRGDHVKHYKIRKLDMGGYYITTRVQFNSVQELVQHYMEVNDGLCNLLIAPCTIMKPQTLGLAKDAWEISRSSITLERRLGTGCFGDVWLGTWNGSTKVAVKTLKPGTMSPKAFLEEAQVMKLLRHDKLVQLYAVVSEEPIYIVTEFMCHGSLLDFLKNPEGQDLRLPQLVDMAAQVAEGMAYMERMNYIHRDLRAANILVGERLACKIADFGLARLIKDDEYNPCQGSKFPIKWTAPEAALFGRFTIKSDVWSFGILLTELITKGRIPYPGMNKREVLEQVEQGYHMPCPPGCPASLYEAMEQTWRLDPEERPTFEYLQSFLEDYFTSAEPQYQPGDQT
Method in brief: (§1)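 Active-site-directed competition binding panel of 468 kinases (KinomeScan), compound at 1 μM. The read-out is kinase remaining bound, given as a percentage of the DMSO control. […]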

[6] = target: Mitogen-activated protein kinase; ERK1/ERK2 (Homo sapiens) (UniProt P27361+P28482); assay: Inhibition of ERK1/2 in human HCC827 cells assessed as blocking of ERK1/2 pulldown at 1 uM in presence of TL13-68 incubated for 2 hrs by Western blot analysis; assay type: cell-based
Method in brief: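 H1975 or HCC827 cells treated with 1 μM compound or DMSO for 2 h, rinsed twice in cold PBS, and lysed in M-PER with protease/phosphatase inhibitors. Lysate rocked overnight at 4 °C with 1 μM TL13-68, then streptavidin pulldown with five cold washes. Bound kinases detected by Western blot. Two independent experiments.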

[7] = target: Mitogen-activated protein kinase kinase kinase 13 (Homo sapiens) (UniProt O43283); assay: Binding affinity to wild-type human full length LZK (M1 to W966 residues) expressed in mammalian expression system assessed as residual binding level at 1 uM by Kinomescan method relative to control
Chain of Mitogen-activated protein kinase kinase kinase 13 (Homo sapiens) (O43283 whole entry, the tested form may be a part): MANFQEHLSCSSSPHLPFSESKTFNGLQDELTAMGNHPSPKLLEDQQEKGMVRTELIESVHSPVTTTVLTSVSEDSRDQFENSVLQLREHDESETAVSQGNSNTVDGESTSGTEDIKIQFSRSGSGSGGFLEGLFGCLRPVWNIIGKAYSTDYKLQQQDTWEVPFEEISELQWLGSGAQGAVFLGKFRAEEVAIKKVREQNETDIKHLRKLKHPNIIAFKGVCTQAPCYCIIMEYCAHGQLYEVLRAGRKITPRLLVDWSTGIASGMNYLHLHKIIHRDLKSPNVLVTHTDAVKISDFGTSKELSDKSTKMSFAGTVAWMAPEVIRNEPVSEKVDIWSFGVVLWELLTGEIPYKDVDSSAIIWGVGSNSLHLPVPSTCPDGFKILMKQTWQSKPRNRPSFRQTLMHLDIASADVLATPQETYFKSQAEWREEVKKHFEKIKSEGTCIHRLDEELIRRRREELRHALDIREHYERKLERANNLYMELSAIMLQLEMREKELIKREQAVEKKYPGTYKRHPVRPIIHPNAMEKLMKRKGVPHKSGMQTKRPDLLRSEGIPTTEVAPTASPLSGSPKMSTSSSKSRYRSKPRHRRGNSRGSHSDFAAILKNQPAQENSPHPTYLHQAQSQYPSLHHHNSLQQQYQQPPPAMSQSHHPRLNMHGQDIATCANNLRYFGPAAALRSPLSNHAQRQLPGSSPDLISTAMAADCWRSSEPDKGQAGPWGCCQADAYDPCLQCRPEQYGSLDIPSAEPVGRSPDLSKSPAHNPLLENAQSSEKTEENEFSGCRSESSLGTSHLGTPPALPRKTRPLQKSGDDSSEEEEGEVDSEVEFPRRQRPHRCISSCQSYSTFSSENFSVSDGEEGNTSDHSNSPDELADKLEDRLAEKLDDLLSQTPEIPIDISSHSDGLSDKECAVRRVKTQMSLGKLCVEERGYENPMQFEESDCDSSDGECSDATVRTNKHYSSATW
Method in brief: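 Active-site-directed competition binding panel (KinomeScan) covering 468 kinases. Test agent was screened at 1 μM. The read-out is the remaining kinase signal expressed relative to a DMSO control. Scores above 35%, taken as weak binding, were not reported.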

[8] = target: Serine/threonine-protein kinase 17A (Homo sapiens) (UniProt Q9UEE5); assay: Binding affinity to wild-type human partial length DRAK1 (R32 to E363 residues) expressed in bacterial expression system assessed as residual binding level at 1 uM by Kinomescan method relative to control
Chain of Serine/threonine-protein kinase 17A (Homo sapiens) (Q9UEE5 whole entry, the tested form may be a part): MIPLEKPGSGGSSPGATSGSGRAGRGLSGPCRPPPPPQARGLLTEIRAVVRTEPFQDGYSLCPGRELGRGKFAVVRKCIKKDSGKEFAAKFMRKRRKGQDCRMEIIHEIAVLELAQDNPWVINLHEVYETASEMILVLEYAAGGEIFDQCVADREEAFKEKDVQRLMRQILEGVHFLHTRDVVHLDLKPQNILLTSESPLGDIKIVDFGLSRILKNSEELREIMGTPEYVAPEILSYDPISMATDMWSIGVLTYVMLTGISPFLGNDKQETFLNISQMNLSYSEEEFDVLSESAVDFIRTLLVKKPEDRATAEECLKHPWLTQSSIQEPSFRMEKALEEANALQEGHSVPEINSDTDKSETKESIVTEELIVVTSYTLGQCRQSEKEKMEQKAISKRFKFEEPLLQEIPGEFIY

[9] = target: Mitogen-activated protein kinase kinase kinase kinase 4 (Homo sapiens) (UniProt O95819); assay: Binding affinity to wild-type human partial length MAP4K4 (M1 to R310 residues) expressed in bacterial expression system assessed as residual binding level at 1 uM by Kinomescan method relative to control
Chain of Mitogen-activated protein kinase kinase kinase kinase 4 (Homo sapiens) (O95819 2-1239 limits assumed): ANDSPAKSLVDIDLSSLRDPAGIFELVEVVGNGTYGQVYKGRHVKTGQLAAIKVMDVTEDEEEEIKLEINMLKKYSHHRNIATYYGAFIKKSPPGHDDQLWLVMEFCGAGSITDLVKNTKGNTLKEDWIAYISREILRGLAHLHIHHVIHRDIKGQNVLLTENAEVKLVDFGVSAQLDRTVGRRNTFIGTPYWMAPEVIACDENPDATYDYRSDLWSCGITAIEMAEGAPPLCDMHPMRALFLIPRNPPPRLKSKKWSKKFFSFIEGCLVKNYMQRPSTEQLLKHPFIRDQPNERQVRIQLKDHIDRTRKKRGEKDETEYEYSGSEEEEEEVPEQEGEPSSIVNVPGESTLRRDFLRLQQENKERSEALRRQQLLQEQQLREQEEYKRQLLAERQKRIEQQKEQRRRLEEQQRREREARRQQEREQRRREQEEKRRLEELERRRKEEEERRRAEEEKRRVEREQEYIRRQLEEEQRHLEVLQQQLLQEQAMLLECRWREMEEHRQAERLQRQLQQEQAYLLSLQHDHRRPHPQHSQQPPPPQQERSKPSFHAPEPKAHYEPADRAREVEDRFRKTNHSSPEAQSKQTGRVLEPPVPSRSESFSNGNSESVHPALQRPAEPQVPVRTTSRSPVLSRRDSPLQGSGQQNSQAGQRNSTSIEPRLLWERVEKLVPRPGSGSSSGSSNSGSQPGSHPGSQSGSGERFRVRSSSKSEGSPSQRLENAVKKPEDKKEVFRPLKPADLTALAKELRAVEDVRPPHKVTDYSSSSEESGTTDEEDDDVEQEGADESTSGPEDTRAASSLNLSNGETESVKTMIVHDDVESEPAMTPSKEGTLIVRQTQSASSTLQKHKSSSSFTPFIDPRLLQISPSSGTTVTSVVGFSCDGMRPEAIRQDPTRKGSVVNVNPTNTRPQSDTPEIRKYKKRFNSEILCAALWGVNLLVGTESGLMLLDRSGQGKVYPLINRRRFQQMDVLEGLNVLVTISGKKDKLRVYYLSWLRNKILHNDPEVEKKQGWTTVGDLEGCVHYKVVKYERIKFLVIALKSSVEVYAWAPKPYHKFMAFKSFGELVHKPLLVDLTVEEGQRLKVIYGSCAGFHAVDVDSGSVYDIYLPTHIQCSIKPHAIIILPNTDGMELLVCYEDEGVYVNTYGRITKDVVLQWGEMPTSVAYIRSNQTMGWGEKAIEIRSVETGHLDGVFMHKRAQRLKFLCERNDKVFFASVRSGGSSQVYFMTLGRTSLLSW

[10] = target: Mitogen-activated protein kinase kinase kinase 11 (Homo sapiens) (UniProt Q16584); assay: Binding affinity to wild-type human partial length MLK3 (I77 to W399 residues) expressed in bacterial expression system assessed as residual binding level at 1 uM by Kinomescan method relative to control
[11] = target: Ribosomal protein S6 kinase alpha-4 (Homo sapiens) (UniProt O75676); assay: Binding affinity to wild-type human partial length N-terminal RPS6KA4 kinase domain 1 expressed in bacterial expression system assessed as residual binding level at 1 uM by Kinomescan method relative to control
[12] = target: cGMP-dependent protein kinase 1 (Homo sapiens) (UniProt Q13976); assay: Binding affinity to wild-type human partial length PRKG1 (L339 to F686 residues) expressed in bacterial expression system assessed as residual binding level at 1 uM by Kinomescan method relative to control
[13] = target: Serine/threonine-protein kinase B-raf (Homo sapiens) (UniProt P15056); assay: Binding affinity to wild-type human partial length BRAF (S429 to E741 residues) expressed in mammalian expression system assessed as residual binding level at 1 uM by Kinomescan method relative to control
[14] = target: Serine/threonine-protein kinase pim-2 (Homo sapiens) (UniProt Q9P1W9); assay: Binding affinity to wild-type human partial length PIM2 (M1 to E291 residues) expressed in bacterial expression system assessed as residual binding level at 1 uM by Kinomescan method relative to control
[15] = target: Phosphatidylinositol 3-kinase C2 domain-containing subunit gamma (Homo sapiens) (UniProt O75747); assay: Binding affinity to wild-type human partial length PIK3C2G (M1 to I1446 residues) expressed in mammalian expression system assessed as residual binding level at 1 uM by Kinomescan method relative to control
[16] = target: Serine/threonine-protein kinase ICK (Homo sapiens) (UniProt Q9UPZ9); assay: Binding affinity to wild-type human partial length ICK (M1 to P314 residues) expressed in mammalian expression system assessed as residual binding level at 1 uM by Kinomescan method relative to control; method in brief: as §1
[17] = test system: Epidermal growth factor receptor (Homo sapiens), P00533 [UNDEFINED MUTATION]; assay: Binding affinity to human partial length EGFR L747-S752del/P753S mutant expressed in bacterial expression system assessed as residual binding level at 1 uM by Kinomescan method relative to control
Chain of Epidermal growth factor receptor (Homo sapiens), P00533 [UNDEFINED MUTATION] (P00533 whole entry, looked up, stated change not applied): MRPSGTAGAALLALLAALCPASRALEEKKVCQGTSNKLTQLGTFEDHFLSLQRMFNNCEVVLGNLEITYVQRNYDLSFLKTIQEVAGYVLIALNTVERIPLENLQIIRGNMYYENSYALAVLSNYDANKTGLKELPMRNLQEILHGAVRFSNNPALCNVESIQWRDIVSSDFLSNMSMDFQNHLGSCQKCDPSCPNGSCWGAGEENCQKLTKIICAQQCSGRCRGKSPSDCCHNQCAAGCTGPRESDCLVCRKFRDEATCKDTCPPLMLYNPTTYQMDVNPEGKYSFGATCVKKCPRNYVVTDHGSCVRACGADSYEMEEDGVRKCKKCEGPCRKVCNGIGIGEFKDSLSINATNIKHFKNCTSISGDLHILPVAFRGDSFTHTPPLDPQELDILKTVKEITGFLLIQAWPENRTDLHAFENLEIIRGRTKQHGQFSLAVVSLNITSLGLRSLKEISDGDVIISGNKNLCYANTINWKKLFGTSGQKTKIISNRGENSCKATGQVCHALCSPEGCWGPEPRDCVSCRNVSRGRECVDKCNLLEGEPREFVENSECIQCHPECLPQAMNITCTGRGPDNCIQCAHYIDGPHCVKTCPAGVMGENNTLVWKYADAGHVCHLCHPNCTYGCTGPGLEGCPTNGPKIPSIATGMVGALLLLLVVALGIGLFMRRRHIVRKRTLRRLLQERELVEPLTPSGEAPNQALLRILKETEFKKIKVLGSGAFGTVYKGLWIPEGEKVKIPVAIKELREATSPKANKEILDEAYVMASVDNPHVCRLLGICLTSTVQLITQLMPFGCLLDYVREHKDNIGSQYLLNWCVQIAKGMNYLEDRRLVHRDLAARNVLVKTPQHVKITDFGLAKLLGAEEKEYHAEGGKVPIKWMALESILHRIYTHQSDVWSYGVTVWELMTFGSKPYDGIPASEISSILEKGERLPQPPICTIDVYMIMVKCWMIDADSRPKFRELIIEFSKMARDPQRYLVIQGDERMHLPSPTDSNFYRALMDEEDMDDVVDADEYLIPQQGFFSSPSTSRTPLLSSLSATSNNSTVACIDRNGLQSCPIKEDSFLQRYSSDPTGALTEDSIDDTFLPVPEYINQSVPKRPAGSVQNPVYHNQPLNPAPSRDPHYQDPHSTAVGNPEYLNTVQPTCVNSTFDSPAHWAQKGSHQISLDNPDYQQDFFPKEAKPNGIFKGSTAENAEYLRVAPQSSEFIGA
Method in brief: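 KinomeScan active site-directed competition binding panel (468 kinases), compound tested at 1 μM. Result expressed as remaining kinase signal versus DMSO control (percent of control).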

[18] = target: Mitogen-activated protein kinase kinase kinase 19 (Homo sapiens) (UniProt Q56UN5); assay: Binding affinity to wild-type human partial length YSK4 (T1019 to H1328 residues) expressed in mammalian expression system assessed as residual binding level at 1 uM by Kinomescan method relative to control
Method in brief: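 Active site-directed competition binding panel (KinomeScan, 468 kinases). Test compound at 1 μM. Read-out is kinase binding remaining versus DMSO control, expressed as percent of control. Scores above 35% are treated as weak binding.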

[19] = target: Receptor-interacting serine/threonine-protein kinase 4 (Homo sapiens) (UniProt P57078); assay: Binding affinity to wild-type human partial length RIPK4 (M1 to V303 residues) expressed in mammalian expression system assessed as residual binding level at 1 uM by Kinomescan method relative to control
[20] = target: Mitogen-activated protein kinase kinase kinase 12 (DLK) (Homo sapiens) (UniProt Q12852); assay: Binding affinity to wild-type human full length DLK (M1 to P859 residues) expressed in mammalian expression system assessed as residual binding level at 1 uM by Kinomescan method relative to control

C=CC(=O)Nc1ccccc1Nc1nc(Nc2ccc(N3CCN(C)CC3)cc2)ncc1C(=O)Nc1c(C)cccc1Cl
Activity [1]: 100%
Activity [2]: 100%
Activity [3]: 100%
Activity [4]: 74%
Activity [5]: 30%
inhibition [6]: inactive
Activity [7]: 91%
Activity [8]: 100%
Activity [9]: 100%
Activity [10]: 100%
Activity [11]: 100%
Activity [12]: 100%
Activity [13]: 100%
Activity [14]: 95%
Activity [15]: 100%
Activity [16]: 96%
Activity [17]: 74%
Activity [18]: 83%
Activity [19]: 100%
Activity [20]: 97%
